Measured values taken from PMC6263940 (Nature chemical biology, 2018).

What was measured:
mice = experiment: Two-week daily dosing, overt signs of toxicity; assay type: in vivo, mouse; details: adult mice, 30 mg/kg daily, p.o., two weeks
ABHD2 = biological target: T1, ABHD2 (Mus musculus, UniProt Q9QXM0); experiment: Quantitative MS-ABPP of brain membrane proteome from treated mice: ABHD2; assay type: in vivo; details: 30 mg/kg, i.p., 4 h
T1 sequence (Q9QXM0 1-425): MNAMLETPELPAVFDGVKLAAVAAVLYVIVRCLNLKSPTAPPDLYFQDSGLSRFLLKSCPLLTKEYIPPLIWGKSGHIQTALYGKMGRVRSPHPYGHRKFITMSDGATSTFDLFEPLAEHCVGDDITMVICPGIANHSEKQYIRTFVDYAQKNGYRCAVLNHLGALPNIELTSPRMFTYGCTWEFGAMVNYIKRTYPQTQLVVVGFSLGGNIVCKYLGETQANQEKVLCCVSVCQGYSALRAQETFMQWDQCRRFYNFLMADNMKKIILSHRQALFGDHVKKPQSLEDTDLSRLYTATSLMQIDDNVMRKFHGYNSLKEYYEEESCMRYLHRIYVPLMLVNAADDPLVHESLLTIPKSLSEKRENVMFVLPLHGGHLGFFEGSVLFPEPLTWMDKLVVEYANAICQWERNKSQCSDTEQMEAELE
Procedure, shortened: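 Mice dosed i.p. with test compound (30 mg/kg) or vehicle and killed after 4 h (isoflurane, then cervical dislocation). Brain membrane serine hydrolase activities quantified by MS-based ABPP. Each protein's value is the mean of median peptide ratios (treated vs vehicle) ± SEM, from n = 4 or 3 independent samples per compound.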

[1] = biological target: T2, mouse brain serine hydrolases (Mus musculus, UniProt Q9QXM0); assay type: biochemical; details: MS-ABPP, mouse brain membrane proteome, 1 μM
T2 sequence (Q9QXM0 1-425): T1 sequence (Q9QXM0 1-425)

ABHD12 [2] = biological target: T3, ABHD12 (Homo sapiens, UniProt Q8N2K0); experiment: Gel-based competitive ABPP; assay type: cell-based; details: 24 h treatment, JJH350 probe
T3 sequence (Q8N2K0 1-398): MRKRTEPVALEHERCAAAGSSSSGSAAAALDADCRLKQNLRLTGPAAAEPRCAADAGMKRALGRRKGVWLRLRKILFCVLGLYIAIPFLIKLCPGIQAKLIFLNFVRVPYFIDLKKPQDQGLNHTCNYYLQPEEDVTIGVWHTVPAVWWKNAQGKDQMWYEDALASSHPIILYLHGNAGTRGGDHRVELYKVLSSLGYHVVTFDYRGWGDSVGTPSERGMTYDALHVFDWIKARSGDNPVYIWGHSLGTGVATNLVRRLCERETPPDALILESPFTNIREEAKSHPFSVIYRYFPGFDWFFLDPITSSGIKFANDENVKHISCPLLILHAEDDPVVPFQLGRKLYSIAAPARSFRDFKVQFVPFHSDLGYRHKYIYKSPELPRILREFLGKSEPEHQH
Procedure, shortened: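 PBMCs collected from the gradient interface, red cells lysed (5 min, room temperature) and plated in DPBS at 2.26 × 10⁵ cells/cm²; adherent monocytes attach within 1–2 h. After in situ treatment, proteome (1 mg/mL) labelled with JJH350 (2 μM final, 45 min, 37 °C), clicked and run on gel. ABHD12 band intensity is normalised to the control sample (100%).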

ABHD12 [3] = biological target: T3, ABHD12; experiment: ABPP-SILAC; assay type: cell-based; details: 1 μM, 4 h, THP-1 cells
Procedure, shortened: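 Heavy- or light-labelled THP-1 cells (30 million) differentiated with PMA (150 ng/mL final) for 24 h, washed, then kept a further 24 h in fresh SILAC medium. Light cells treated with test compound and heavy cells with DMSO, 4 h at 37 °C. Sonicated whole-cell proteomes (2 mg/mL) labelled separately with FP-biotin 1 μM, 30 min, room temperature, then combined for quantitative MS.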

ABHD12 [4] = biological target: T4, ABHD12 (Mus musculus, UniProt Q99LR1); experiment: Lyso-PS hydrolysis assay with membrane lysates of ABHD12-transfected cells; assay type: biochemical
T4 sequence (Q99LR1 1-398): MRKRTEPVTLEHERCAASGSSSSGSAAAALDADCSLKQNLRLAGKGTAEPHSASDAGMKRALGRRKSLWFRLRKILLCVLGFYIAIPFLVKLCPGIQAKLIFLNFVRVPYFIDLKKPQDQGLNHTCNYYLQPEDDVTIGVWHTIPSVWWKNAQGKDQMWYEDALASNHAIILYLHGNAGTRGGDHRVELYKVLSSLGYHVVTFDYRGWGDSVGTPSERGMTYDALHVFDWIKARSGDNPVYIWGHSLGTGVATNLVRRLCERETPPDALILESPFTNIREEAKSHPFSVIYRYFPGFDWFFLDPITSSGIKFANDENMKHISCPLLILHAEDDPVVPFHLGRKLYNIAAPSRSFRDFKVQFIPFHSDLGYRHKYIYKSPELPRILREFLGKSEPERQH
Procedure, shortened: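 Membrane lysate of ABHD12-transfected cells in DPBS incubated with 17:1 lyso-PS (100 μM final) for 20 min at 37 °C. Quenched in 2:1 CHCl₃/MeOH with 15:0 FFA internal standard. Activity is the LC-MS 17:1 FFA/15:0 FFA peak-area ratio minus mock-transfected membrane activity. IC50 fitted as log(inhibitor) vs normalized response.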

With FC(F)(F)Oc1ccc(Oc2ccnc(N3CCC(NC(=S)Nc4cccnc4)CC3)c2Cl)c(Cl)c1 [DO264, N-3-pyridyl-N’-(1-[3-chloro-4-{2-chloro-4-(trifluoromethoxy)phenoxy}pyridine-2-yl]piperidin-4-yl)thiourea] the “overt signs of toxicity, such as weight loss or behavioral distress” value (mice) was “neither compound produced overt signs of toxicity”, the “reduction in ABHD2 activity in treated mice” value (ABHD2) was 40-50% and the “inhibition of mouse ABHD2 in vitro” value [1] was “did not inhibit”. The “ABHD12 activity in primary human macrophages” value (ABHD12 [2]) was “inhibits ABHD12 activity”, the ABHD12 activity blocked (ABHD12 [3]) was over 95% and the “time dependence of ABHD12 inhibition” value (ABHD12 [4]; 30-45 min or no preincubation, ABHD12-transfected HEK293T lysate 0.2 mg/mL) was “did not show time-dependent inhibition”. The “ABHD12 activity after dilution of inhibitor-treated lysates” value (ABHD12 [4]; ABHD12-transfected HEK293T lysates, preincubated 20 min, diluted five-fold) was “recovery of ABHD12 activity”.
